Test results: ChEMBL document CHEMBL1126752, “Synthesis and biological activity of cis-(3aR)-(-)-2,3,3a,4,5,9b-hexahydro- 3-propyl-1H-benz[e]indole-9-carboxamide: a potent and selective 5-HT1A receptor agonist with good oral availability” (J Med Chem, 1993)
Calls of active or inactive are those of the source. No cut-off for these calls is given here.

Legend:
Rattus norvegicus [1] = species on record: Rattus norvegicus; assay: Inhibition of 5-HT1A cell firing in rats; assay type: functional
Summary of the method: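 Male Sprague-Dawley rats (280-330 g) under chloral hydrate anesthesia (400 mg/kg ip), drug given iv via femoral vein in distilled water. Dorsal raphe serotonergic neurons recorded extracellularly and confirmed histologically by dye deposit. Firing rate followed by integrated ratemeter.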

Rattus norvegicus [2] = assay: DOPA accumulation in hemispheres of reserpinized rats following subcutaneous administration at highest dose tested (50 umol/kg); Inactive; assay type: functional, organism-based
Mus musculus [3] = assay: Swimming activity of the treated mice/control mice at 41 umol/kg, sc (p < 0.001); assay type: functional
Mus musculus [4] = assay: Effect on hypothermia in mice following peroral administration; conditions: po
Mus musculus [5] = assay: Swimming activity of the treated mice/control mice at 12 umol/kg, sc (p < 0.001); assay type: functional
Rattus norvegicus [6] = assay: DOPA accumulation in hemispheres of reserpinized rats following peroral administration at highest dose tested (50 umol/kg); Inactive; assay type: functional, organism-based
[7] = Half-life time in rats; assay type: ADME, organism-based; conditions: rat, in vivo
Summary of the method: (§1)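 Male Sprague-Dawley rats (300 g) with arterial catheters, sampled from 24 h after surgery for 10-24 h; oral groups starved 18 h with free water. Blood levels measured by GC/MS with internal standard, samples run in duplicate. Availability from po vs iv AUC (n = 4), dosed 1 μmol/kg iv and 20 μmol/kg po.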

Rattus norvegicus [8] = species on record: Rattus norvegicus; assay: Compound was tested for gross behavioral response in rats; full-blown 5-HT syndrome; assay type: functional, organism-based
Rattus norvegicus [9] = assay: DOPA accumulation in corpus striatum of reserpinized rats following subcutaneous administration at highest dose tested (50 umol/kg); Inactive; assay type: functional, organism-based
Rattus norvegicus [10] = assay: 5-HTP accumulation in limbic system of reserpinized rats following subcutaneous administration; assay type: functional; conditions: sc
Mus musculus [11] = assay: Effect on hypothermia in mice following subcutaneous administration; conditions: sc
Mus musculus [12] = assay: Swimming activity of the treated mice/control mice at 1.2 umol/kg, sc; assay type: functional
Rattus norvegicus [13] = assay: 5-HTP accumulation in corpus striatum of reserpinized rats following subcutaneous administration; assay type: functional; conditions: sc
Rattus norvegicus [14] = assay: DOPA accumulation in limbic system of reserpinized rats following peroral administration at highest dose tested (50 umol/kg); Inactive; assay type: functional, organism-based
Rattus norvegicus [15] = assay: DOPA accumulation in corpus striatum of reserpinized rats following peroral administration at highest dose tested (50 umol/kg); Inactive; assay type: functional, organism-based
Rattus norvegicus [16] = assay: In vivo motor activity at 0.2 umol/kg (sc) in male rats expressed as accumulated counts/30 min (p < 0.05); assay type: functional
Felis catus [17] = assay: Maximum decrease in blood pressure observed following 1 mg/kg dose in anesthetized cat; assay type: functional; design: unit not given here
Summary of the method: (§2)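 Adult cats (2.5-4.0 kg) anesthetized with ketamine 11 mg/kg im then chloralose 80 mg/kg iv. Animals paralyzed with gallamine, ventilated, and kept at 37-38 °C. Blood pressure recorded via femoral artery. Sympathetic activity quantified by cumulative integration. Increasing doses given iv cumulatively at 20-min intervals.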

Rattus norvegicus [18] = assay: DOPA accumulation in limbic system of reserpinized rats following subcutaneous administration at highest dose tested (50 umol/kg); Inactive; assay type: functional, organism-based
Rattus norvegicus [19] = assay: Oral availability obtained from blood plasma levels of the parent compound following 1 uMol /kg intravenous and 20 umol /kg peroral administration; assay type: functional, organism-based; summary of the method: as §1
Rattus norvegicus [20] = assay: In vivo motor activity at 10 umol/kg (po) in male rats expressed as accumulated counts/30 min (p < 0.05)
Rattus norvegicus [21] = assay: 5-HTP accumulation in limbic system of reserpinized rats following peroral administration; assay type: functional; conditions: po
Felis catus [22] = assay: Percent arterial blood pressure at sympathetic nerve discharge in anesthetized cat; assay type: functional; summary of the method: as §2
Mus musculus [23] = assay: Swimming activity of the treated mice/control mice at 4.0 umol/kg, sc (p < 0.001); assay type: functional
Rattus norvegicus [24] = assay: 5-HTP accumulation in hemispheres of reserpinized rats following peroral administration; assay type: functional; conditions: po
Felis catus [25] = assay: Maximum decrease in sympathetic nerve discharge in anesthetized cat; assay type: functional
Summary of the method: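 Cats (2.5-4.0 kg) anesthetized with ketamine 11 mg/kg im then chloralose 80 mg/kg iv, paralyzed with gallamine and ventilated, rectal temperature kept at 37-38 °C. Increasing iv doses given cumulatively at 20-min intervals; sympathetic activity quantified by cumulative integration and expressed as percent of control.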

Felis catus [26] = assay: Inhibition of sympathetic nerve discharge (SND) in anesthetized cat; assay type: functional; summary of the method: as §2
Rattus norvegicus [27] = assay: 5-HTP accumulation in corpus striatum of reserpinized rats following peroral administration; assay type: functional; conditions: po
Rattus norvegicus [28] = assay: 5-HTP accumulation in hemispheres of reserpinized rats following subcutaneous administration; assay type: functional; conditions: sc
Rattus norvegicus [29] = assay: In vivo motor activity at 61 umol/kg (po) in male rats expressed as accumulated counts/30 min (p < 0.001); assay type: functional
Rattus norvegicus [30] = species on record: Rattus norvegicus; assay: Compound was tested for gross behavioral response in rats; partial 5-HT syndrome; assay type: functional, organism-based
Felis catus [31] = assay: Maximum decrease in sympathetic nerve discharge in anesthetized cat.; assay type: functional; summary of the method: as §2
Mus musculus [32] = assay: Swimming activity of the treated mice/control mice at 6.6 umol/kg, sc; assay type: functional
Rattus norvegicus [33] = assay: In vivo motor activity at 50 umol/kg (po) in male rats expressed as accumulated counts/30 min (p < 0.001); assay type: functional
Mus musculus [34] = assay: Swimming activity of the treated mice/control mice at 39 umol/kg, sc (p < 0.01); assay type: functional
Rattus norvegicus [35] = assay: In vivo motor activity at 5 umol/kg (sc) in male rats expressed as accumulated counts/30 min (p < 0.001); assay type: functional
Rattus norvegicus [36] = assay: DOPA accumulation in limbic system of reserpinized rats following peroral administration at highest dose tested (50 umol/kg); Partially active; assay type: functional, organism-based
[37] = molecular target: T1, 5-hydroxytryptamine receptor 1A (Homo sapiens, UniProt P08908); assay: Binding affinity against [3H]8-OH-DPAT-labeled 5-hydroxytryptamine 1A receptor sites in cloned CHO cells; assay type: cell-based
T1 sequence (P08908 whole entry): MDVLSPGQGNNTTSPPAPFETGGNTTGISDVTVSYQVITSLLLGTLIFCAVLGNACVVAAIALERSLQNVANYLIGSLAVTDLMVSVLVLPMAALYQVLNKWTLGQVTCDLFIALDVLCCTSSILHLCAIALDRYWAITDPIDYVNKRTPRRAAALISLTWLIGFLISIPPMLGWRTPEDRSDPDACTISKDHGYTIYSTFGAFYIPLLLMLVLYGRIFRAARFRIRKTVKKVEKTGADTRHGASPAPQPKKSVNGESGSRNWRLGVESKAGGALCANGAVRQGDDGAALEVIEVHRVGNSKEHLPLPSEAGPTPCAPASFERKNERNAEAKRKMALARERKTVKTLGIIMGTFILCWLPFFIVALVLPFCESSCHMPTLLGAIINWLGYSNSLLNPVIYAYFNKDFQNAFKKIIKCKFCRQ
Summary of the method: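 Competition binding against [3H]-8-OH-DPAT (85 Ci/mmol, 1.2 nM) using 11 dilutions of test compound. Receptor was cloned mammalian 5-HT1A expressed in CHO-K1 cells. IC50 from a one-site nonlinear least-squares fit, converted to Ki by Cheng-Prusoff. Ki reported ±SEM.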

Mus musculus [38] = assay: Swimming activity of the treated mice/control mice at 12 umol/kg, sc; assay type: functional
Rattus norvegicus [39] = assay: In vivo motor activity at 50 umol/kg (sc) in male rats expressed as accumulated counts/30 min; assay type: functional
Mus musculus [40] = assay: Swimming activity of the treated mice/control mice at 39 umol/kg, sc; assay type: functional
Mus musculus [41] = assay: Swimming activity of the treated mice/control mice at 39 umol/kg, sc (p < 0.05); assay type: functional

Q: With `CCCN(CCC)C1CCc2cccc(O)c2C1` (racemic) [8-OH-DPAT] as the compound, how does the ED50 (Rattus norvegicus [1]) read?
A: 0.006 µmol/kg

Q: And the ED50 (Rattus norvegicus [2])?
A: inactive

Q: And the Swimming activity (Mus musculus [3])?
A: 3.4 T/C

Q: What about the ED50 (Mus musculus [4]) of the same compound?
A: 30 µmol/kg

Q: And the Swimming activity (Mus musculus [5])?
A: 4.6 T/C

Q: What about the ED50 (Rattus norvegicus [6]) of the same compound?
A: inactive

Q: What about the half-life [7] of the same compound?
A: 1 h

Q: And the Response (Rattus norvegicus [8])?
A: Active

Q: And the ED50 (Rattus norvegicus [9])?
A: inactive

Q: And the ED50 (Rattus norvegicus [10])?
A: 0.052 µmol/kg

Q: And the ED50 (Mus musculus [11])?
A: 3 µmol/kg

Q: And the Swimming activity (Mus musculus [12])?
A: 0.9 T/C

Q: What about the ED50 (Rattus norvegicus [13]) of the same compound?
A: 0.052 µmol/kg

Q: What about the ED50 (Rattus norvegicus [14]) of the same compound?
A: inactive

Q: What about the ED50 (Rattus norvegicus [15]) of the same compound?
A: inactive

Q: And the “Accumulated counts/30 min” value (Rattus norvegicus [16])?
A: 66

Q: And the Max decrease (Felis catus [17])?
A: 57

Q: What about the ED50 (Rattus norvegicus [18]) of the same compound?
A: inactive

Q: What about the bioavailability (Rattus norvegicus [19]) of the same compound?
A: 2.4%

Q: What about the “Accumulated counts/30 min” value (Rattus norvegicus [20]) of the same compound?
A: 17

Q: And the ED50 (Rattus norvegicus [21])?
A: 3 µmol/kg

Q: And the BP (Felis catus [22])?
A: 66%

Q: What about the Swimming activity (Mus musculus [23]) of the same compound?
A: 6.7 T/C

Q: What about the ED50 (Rattus norvegicus [24]) of the same compound?
A: 7.6 µmol/kg

Q: What about the Max decrease (Felis catus [25]) of the same compound?
A: 2

Q: And the ED50 (Felis catus [26])?
A: 0.03 µmol/kg

Q: What about the ED50 (Rattus norvegicus [27]) of the same compound?
A: 7.9 µmol/kg

Q: And the ED50 (Rattus norvegicus [28])?
A: 0.063 µmol/kg

Q: What about the “Accumulated counts/30 min” value (Rattus norvegicus [29]) of the same compound?
A: 883

Q: Which ED50 (Rattus norvegicus [2]) does the source give for `CCCN1CC[C@H]2c3c(cccc3C(N)=O)CC[C@H]21` (stereo in doubt; (-)-3b) [listing 1 of 2 here] here?
A: inactive

Q: And the ED50 (Rattus norvegicus [9])?
A: inactive

Q: What about the Response (Rattus norvegicus [30]) of the same compound?
A: Partially active

Q: What about the ED50 (Rattus norvegicus [18]) of the same compound?
A: inactive

Q: With `O=C(NCCN1CCN(c2cccc3c2OCC(CO)O3)CC1)c1ccc(F)cc1` (single isomer, unassigned; (+)) as the compound, how does the Max decrease (Felis catus [31]) read?
A: 2

Q: What about the ED50 (Rattus norvegicus [1]) of the same compound?
A: 0.16 µmol/kg

Q: What about the ED50 (Rattus norvegicus [2]) of the same compound?
A: inactive

Q: What about the Swimming activity (Mus musculus [32]) of the same compound?
A: 0.6

Q: What about the ED50 (Mus musculus [4]) of the same compound?
A: 1.6 µmol/kg

Q: And the ED50 (Rattus norvegicus [6])?
A: inactive

Q: What about the “Accumulated counts/30 min” value (Rattus norvegicus [33]) of the same compound?
A: 135

Q: And the Response (Rattus norvegicus [8])?
A: Active

Q: And the ED50 (Rattus norvegicus [9])?
A: inactive

Q: And the ED50 (Rattus norvegicus [10])?
A: 0.63 µmol/kg

Q: What about the Swimming activity (Mus musculus [34]) of the same compound?
A: 3.3

Q: And the ED50 (Mus musculus [11])?
A: 0.16 µmol/kg

Q: What about the “Accumulated counts/30 min” value (Rattus norvegicus [35]) of the same compound?
A: 84

Q: And the ED50 (Rattus norvegicus [13])?
A: 0.55 µmol/kg

Q: What about the ED50 (Rattus norvegicus [15]) of the same compound?
A: inactive

Q: What about the Max decrease (Felis catus [17]) of the same compound?
A: 55

Q: And the ED50 (Rattus norvegicus [18])?
A: inactive

Q: And the ED50 (Rattus norvegicus [21])?
A: 0.36 µmol/kg

Q: What about the BP (Felis catus [22]) of the same compound?
A: 79%

Q: What about the ED50 (Rattus norvegicus [24]) of the same compound?
A: 0.36 µmol/kg

Q: What about the ED50 (Felis catus [26]) of the same compound?
A: 0.14 µmol/kg

Q: And the ED50 (Rattus norvegicus [27])?
A: 0.27 µmol/kg

Q: What about the ED50 (Rattus norvegicus [28]) of the same compound?
A: 0.63 µmol/kg

Q: What about the ED50 (Rattus norvegicus [36]) of the same compound?
A: Weak activity

Q: And the Ki [37]?
A: 2.9 nM

Q: For `CCCN1CCC2c3c(cccc3C(N)=O)CC[C@@H]21` (single isomer, unassigned; (+)-3b), which Swimming activity (Mus musculus [38]) is on record?
A: 1.2

Q: What about the “Accumulated counts/30 min” value (Rattus norvegicus [39]) of the same compound?
A: 9

Q: What about the Swimming activity (Mus musculus [40]) of the same compound?
A: 1.1

Q: What about the Ki [37] of the same compound?
A: > 1440 nM

Q: With `CCCN1CC[C@H]2c3c(cccc3C(N)=O)CC[C@H]21` (stereo in doubt; (-)-3b) [listing 2 of 2 here] as the compound, how does the Swimming activity (Mus musculus [38]) read?
A: 0.7

Q: And the Swimming activity (Mus musculus [41])?
A: 1.7

Q: And the Ki [37]?
A: 28 nM
